ChEMBL document CHEMBL5532751, “Identification of chalcone analogues as anti-inflammatory agents through the regulation of NF-κB and JNK activation” (RSC Med Chem, 2024)
Calls of active or inactive are those of the source. The calls are words filed in the database; no cut-off is given here.

Assays:
RAW264.7 [1] = experiment: Antiinflammatory activity in LPS-induced mouse RAW264.7 cells assessed as inhibition of NO production at 20 uM preincubated for 2 hrs followed by LPS stimulation for 24 hrs by Griess reagent based assay; assay type: functional, cell-based; conditions: time 26.0 hrs
Method in brief: (§1)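 Cells at 100 000 per well, grown 36 h in DMEM with 10% heat-inactivated FBS at 37 °C, 5% CO2. Pretreated 2 h with compound (20 μM in the screen), then LPS 1 μg mL−1 for 24 h. Supernatant mixed with Griess reagent, absorbance read at 540 nm, nitrite read from a sodium nitrite standard curve. Expressed as % of LPS control; ≥3 independent experiments, each in triplicate.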

RAW264.7 [2] = experiment: Antiinflammatory activity in LPS-induced mouse RAW264.7 cells assessed as inhibition of PGE2 production preincubated for 2 hrs followed by LPS stimulation for 24 hrs by ELISA method; assay type: functional, cell-based
RAW264.7 [3] = experiment: Antiinflammatory activity in LPS-induced mouse RAW264.7 cells assessed as downregulation of iNOS mRNA expression level preincubated for 2 hrs followed by LPS stimulation for 6 hrs by RT-qPCR analysis; assay type: functional, cell-based; conditions: dose 5-20 µM, time 8.0 hrs
Method in brief: (§2)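 RAW264.7 cells pretreated 2 h with compound at 5, 10 or 20 μM or vehicle, then LPS 1 μg mL−1 for 6 h. Total RNA extracted and target mRNAs quantified by RT-qPCR, normalized to β-actin mRNA. Mean ± SD of three independent experiments.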

RAW264.7 [4] = experiment: Antiinflammatory activity in LPS-induced mouse RAW264.7 cells assessed as inhibition of IL-1beta release preincubated for 2 hrs followed by LPS stimulation for 24 hrs by ELISA method; assay type: functional, cell-based; conditions: for Activity: dose 2.5-40 µM, time 26.0 hrs
Method in brief: (§3)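 RAW264.7 macrophages pretreated 2 h with compound at 2.5, 5, 10, 20 and 40 μM, then LPS 1 μg mL−1 for 24 h. Cytokine in supernatant measured with commercial ELISA kits per the manufacturers' protocols. IC50 derived from the dose series. Mean ± SD.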

RAW264.7 [5] = experiment: Inhibition of NF-kB signaling activation in LPS-induced mouse RAW264.7 cells assessed as downregulation of p65 phosphorylation preincubated for 2 hrs followed by LPS addition for 2 hrs by Western blot analysis; assay type: cell-based; conditions: dose 10-40 µM, time 4.0 hrs
Method in brief: (§4)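 RAW264.7 macrophages pretreated 2 h with vehicle (DMSO) or compound at 10, 20 or 40 μM, then LPS 1 μg mL−1 for 2 h. p-p65 and p-JNK detected by Western blot, normalized to β-actin and to total p65 or JNK. Optical density expressed as % of control; mean ± SEM of at least three independent experiments.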

RAW264.7 [6] = experiment: Antiinflammatory activity in LPS-induced mouse RAW264.7 cells assessed as inhibition of TNF-alpha release preincubated for 2 hrs followed by LPS stimulation for 24 hrs by ELISA method; assay type: functional, cell-based; conditions: for Activity: dose 2.5-40 µM, time 26.0 hrs; method in brief: as §3
RAW264.7 [7] = experiment: Inhibition of ROS production in LPS-induced mouse RAW264.7 cells preincubated for 2 hrs followed by LPS stimulation for 24 hrs by Real-time single cell multi-mode analyzer; assay type: functional, cell-based; conditions: dose 10-40 µM, time 26.0 hrs
Method in brief: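 Cells on confocal dishes at 100 000 per well for 36 h, pretreated 2 h with compound at 10, 20 or 40 μM, then LPS 1 μg mL−1 for 24 h. Loaded with 50 μM H2DCFDA in PBS for 30 min in the dark. ROS read per cell on a real-time single-cell multi-mode analyzer. Mean ± SD.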

RAW264.7 [8] = experiment: Antiinflammatory activity in LPS-induced mouse RAW264.7 cells assessed as inhibition of IL-6 release preincubated for 2 hrs followed by LPS stimulation for 24 hrs by ELISA method; assay type: functional, cell-based; conditions: for Activity: dose 2.5-40 µM, time 26.0 hrs; method in brief: as §3
RAW264.7 [9] = experiment: Antiinflammatory activity in LPS-induced mouse RAW264.7 cells assessed as downregulation of IL-1beta mRNA expression level preincubated for 2 hrs followed by LPS stimulation for 6 hrs by RT-qPCR analysis; assay type: functional, cell-based; conditions: dose 5-20 µM, time 8.0 hrs; method in brief: as §2
RAW264.7 [10] = experiment: Antiinflammatory activity in LPS-induced mouse RAW264.7 cells assessed as downregulation of COX-2 mRNA expression level preincubated for 2 hrs followed by LPS stimulation for 6 hrs by RT-qPCR analysis; assay type: functional, cell-based; conditions: dose 5-20 µM, time 8.0 hrs; method in brief: as §2
RAW264.7 [11] = experiment: Antiinflammatory activity in LPS-induced mouse RAW264.7 cells assessed as reduction in NO production at 20 uM preincubated for 2 hrs followed by LPS stimulation for 24 hrs by Griess reagent based assay; assay type: functional, cell-based; conditions: time 26.0 hrs; method in brief: as §1
RAW264.7 [12] = experiment: Antiinflammatory activity in LPS-induced mouse RAW264.7 cells assessed as decrease in COX-2 protein level at 10 to 40 uM preincubated for 2 hrs followed by LPS stimulation for 24 hrs by Western blot analysis; assay type: functional, cell-based; conditions: dose 10-40 µM, time 26.0 hrs
Method in brief: (§5)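 RAW264.7 cells given compound at 10, 20 or 40 μM, then LPS (1 μg mL−1). Lysis in 1% Triton X-100 buffer with phosphatase and protease inhibitors, 30 min on ice. Protein quantified by BCA, run on 10% SDS-PAGE, transferred to PVDF. Primary antibody overnight at 4 °C, HRP secondary 2 h at room temperature, ECL detection. β-Actin as loading control. Mean ± SD, n = 3.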

RAW264.7 [13] = experiment: Antiinflammatory activity in LPS-induced mouse RAW264.7 cells assessed as inhibition of NO production preincubated for 2 hrs followed by LPS stimulation for 24 hrs by Griess reagent based assay; assay type: functional, cell-based; method in brief: as §1
RAW264.7 [14] = experiment: Antiinflammatory activity in LPS-induced mouse RAW264.7 cells assessed as downregulation of TNF-alpha mRNA expression level preincubated for 2 hrs followed by LPS stimulation for 6 hrs by RT-qPCR analysis; assay type: functional, cell-based; conditions: dose 5-20 µM, time 8.0 hrs; method in brief: as §2
RAW264.7 [15] = experiment: Inhibition of JNK signaling activation in LPS-induced mouse RAW264.7 cells assessed as downregulation of JNK phosphorylation preincubated for 2 hrs followed by LPS addition for 2 hrs by Western blot analysis; assay type: cell-based; conditions: dose 10-40 µM, time 4.0 hrs; method in brief: as §4
RAW264.7 [16] = experiment: Cytotoxicity against mouse RAW264.7 cells assessed as cell survival at 20 uM incubated for 4 hrs by CCK-8 method; assay type: toxicity, cell-based; conditions: raw264.7, 4 h
Method in brief: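 RAW 264.7 cells seeded at 20 000 per well, grown 24 h at 37 °C, exposed to compound for 4 h. CCK-8 (WST-8) reagent then added for 50 min at 37 °C, absorbance read at 450 nm. Survival = (test − blank)/(untreated medium control − blank) × 100%, blank being medium without cells.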

RAW264.7 [17] = experiment: Antiinflammatory activity in LPS-induced mouse RAW264.7 cells assessed as decrease in iNOS protein level at 10 to 40 uM preincubated for 2 hrs followed by LPS stimulation for 24 hrs by Western blot analysis; assay type: functional, cell-based; conditions: dose 10-40 µM, time 26.0 hrs; method in brief: as §5
RAW264.7 [18] = experiment: Antiinflammatory activity in LPS-induced mouse RAW264.7 cells assessed as downregulation of IL-6 mRNA expression level preincubated for 2 hrs followed by LPS stimulation for 6 hrs by RT-qPCR analysis; assay type: functional, cell-based; conditions: dose 5-20 µM, time 8.0 hrs; method in brief: as §2
RAW264.7 [19] = experiment: Antiinflammatory activity in LPS-induced mouse RAW264.7 cells assessed as inhibition of iNOS activity preincubated for 2 hrs followed by LPS stimulation for 24 hrs by ELISA method; assay type: functional, cell-based

SMILES | IC50 (RAW264.7 [2]) [µM] | Activity (RAW264.7 [3]) | IC50 (RAW264.7 [4]) [µM] | Activity (RAW264.7 [4]) | inhibition (RAW264.7 [5]) | IC50 (RAW264.7 [6]) [µM] | Activity (RAW264.7 [6]) | IC50 (RAW264.7 [8]) [µM] | Activity (RAW264.7 [8]) | Activity (RAW264.7 [9]) | Activity (RAW264.7 [10]) | Activity (RAW264.7 [12]) | Activity (RAW264.7 [14]) | inhibition (RAW264.7 [15]) | Activity (RAW264.7 [16]) | Activity (RAW264.7 [17]) | Activity (RAW264.7 [18]) | IC50 (RAW264.7 [19]) [µM] | Activity (RAW264.7 [1]) | also measured
COc1ccc(CCC(=O)c2ccc(O)cc2)c(OC)c1 |  |  |  |  |  |  |  |  |  |  |  |  |  |  |  |  |  |  |  | inhibition (RAW264.7 [1]): inactive
COc1ccc(/C=C/C(=O)c2cc(OC)c(OC)c(OC)c2)cc1OC | 9.5 | Dose-Dependent Effect | 10 | Dose-Dependent Effect | Dose-Dependent Effect | 7.1 | Dose-Dependent Effect | 8.4 | Dose-Dependent Effect | Dose-Dependent Effect | Dose-Dependent Effect | Active | Dose-Dependent Effect | Dose-Dependent Effect | Non-Toxic | Active | Dose-Dependent Effect | 11.9 |  | inhibition (RAW264.7 [7]): Dose-Dependent Effect; Activity (RAW264.7 [11]): Active; IC50 (RAW264.7 [13]): 7.6 µM; Activity (RAW264.7 [13]; dose 2.5-40 µM, time 26.0 hrs): Dose-Dependent Effect
COc1ccc(C(=O)CCc2ccc(OC)c(OC)c2)cc1 |  |  |  |  |  |  |  |  |  |  |  |  |  |  |  |  |  |  | inactive | 
COc1cc(CCC(=O)c2ccc(F)c(C)c2)cc(OC)c1OC |  |  |  |  |  |  |  |  |  |  |  |  |  |  |  |  |  |  | inactive | 
COc1ccc(C(=O)/C=C/c2cc(OC)c(OC)c(OC)c2)cc1OC | 4 | Dose-Dependent Effect | 12.3 | Dose-Dependent Effect | Dose-Dependent Effect | 7.9 | Dose-Dependent Effect | 2.1 | Dose-Dependent Effect | Dose-Dependent Effect | Dose-Dependent Effect | Active | Dose-Dependent Effect | Dose-Dependent Effect | Non-Toxic | Active | Dose-Dependent Effect | 4.6 |  | 
